In brackets after ≈: the same amount, converted by molar mass.
What was measured:
Type in all cases: functional
[1] = tested on: Staphylococcus lugdunensis; assay: Antibacterial activity against Staphylococcus lugdunensis isolated from patient with diabetic foot infection assessed as percent resistant isolates after 18 to 24 hrs by broth microdilution method
Method in brief: (§1)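 Aerobes subcultured on Trypticase soy blood agar, then broth microdilution in cation-adjusted Mueller-Hinton broth. Trays prepared in-house with twofold dilutions and stored at −70°C. Overnight colonies suspended to about 5 × 10^5 CFU/ml final. Read after 18 to 24 h at 37°C. QC strains included S. aureus ATCC 29213 and E. coli ATCC 25922.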

[2] = tested on: Proteus mirabilis; assay: Antibacterial activity against Proteus mirabilis isolated from patient with diabetic foot infection after 18 to 24 hrs by broth microdilution method
Method in brief: (§2)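 Isolates were subcultured on Trypticase soy blood agar and tested by broth microdilution in cation-adjusted Mueller-Hinton broth. In-house trays of twofold drug dilutions were stored at −70°C. Overnight colonies gave a final inoculum of about 5 × 10^5 CFU/ml. Plates were read after 18 to 24 h at 37°C.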

[3] = tested on: Proteus mirabilis; assay: Antibacterial activity against Proteus mirabilis isolated from patient with diabetic foot infection assessed as percent resistant isolates after 18 to 24 hrs by broth microdilution method; method in brief: as §1
[4] = tested on: Escherichia coli; assay: Antibacterial activity against Escherichia coli isolated from patient with diabetic foot infection assessed as percent resistant isolates after 18 to 24 hrs by broth microdilution method; method in brief: as §1
[5] = tested on: Streptococcus agalactiae; assay: Antibacterial activity against Streptococcus agalactiae isolated from patient with diabetic foot infection assessed as percent resistant isolates after 18 to 24 hrs by broth microdilution method
Method in brief: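 Streptococci subcultured on Trypticase soy blood agar and tested by broth microdilution in cation-adjusted Mueller-Hinton broth with lysed horse blood. In-house twofold dilution trays stored at −70°C. About 5 × 10^5 CFU/ml final inoculum from overnight colonies. Read after 18 to 24 h at 37°C.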

[6] = tested on: Corynebacterium minutissimum; assay: Antibacterial activity against Corynebacterium minutissimum isolated from patient with diabetic foot infection assessed as percent resistant isolates after 48 hrs by broth microdilution method
Method in brief: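 Isolates subcultured on Trypticase soy blood agar. Broth microdilution in cation-adjusted Mueller-Hinton broth with lysed horse blood, using in-house twofold dilution trays stored at −70°C. Inoculum from overnight colonies at about 5 × 10^5 CFU/ml final. Read after 18 to 24 h at 37°C, up to 48 h for some Corynebacterium strains.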

[7] = tested on: Streptococcus agalactiae; assay: Antibacterial activity against Streptococcus agalactiae isolated from patient with diabetic foot infection after 18 to 24 hrs by broth microdilution method
Method in brief: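 Streptococcal isolates were subcultured on Trypticase soy blood agar. Broth microdilution used cation-adjusted Mueller-Hinton broth with lysed horse blood, in in-house trays of serial twofold drug dilutions stored at −70°C. Overnight colonies were suspended to a final inoculum of approximately 5 × 10^5 CFU/ml. MIC was read after 18 to 24 h incubation at 37°C.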

[8] = tested on: Klebsiella pneumoniae; assay: Antibacterial activity against Klebsiella pneumoniae isolated from patient with diabetic foot infection assessed as percent resistant isolates after 18 to 24 hrs by broth microdilution method; method in brief: as §1
[9] = tested on: Corynebacterium simulans; assay: Antibacterial activity against Corynebacterium simulans isolated from patient with diabetic foot infection after 48 hrs by broth microdilution method
Method in brief: (§3)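 Isolates were subcultured on Trypticase soy blood agar. Broth microdilution used cation-adjusted Mueller-Hinton broth with lysed horse blood, in-house trays of twofold drug dilutions stored at −70°C. Colonies from overnight growth gave a final inoculum of about 5 × 10^5 CFU/ml. Trays were read after 18 to 24 h at 37°C, up to 48 h for some strains.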

[10] = tested on: Klebsiella aerogenes; assay: Antibacterial activity against Enterobacter aerogenes isolated from patient with diabetic foot infection assessed as percent resistant isolates after 18 to 24 hrs by broth microdilution method; method in brief: as §1
[11] = tested on: Corynebacterium xerosis; assay: Antibacterial activity against Corynebacterium xerosis isolated from patient with diabetic foot infection after 48 hrs by broth microdilution method; method in brief: as §3
[12] = tested on: Pseudomonas aeruginosa; assay: Antibacterial activity against Pseudomonas aeruginosa isolated from patient with diabetic foot infection after 18 to 24 hrs by broth microdilution method; method in brief: as §2
[13] = tested on: Streptococcus pyogenes; assay: Antibacterial activity against Streptococcus pyogenes isolated from patient with diabetic foot infection assessed as percent resistant isolates after 18 to 24 hrs by broth microdilution method
Method in brief: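 Isolates subcultured on Trypticase soy blood agar. MICs by broth microdilution in cation-adjusted Mueller-Hinton broth with lysed horse blood, in in-house trays of serial twofold drug dilutions stored at −70°C. Colonies from overnight growth were suspended to a final inoculum of about 5 × 10^5 CFU/ml. Read after 18–24 h at 37°C.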

[14] = tested on: Corynebacterium urealyticum; assay: Antibacterial activity against Corynebacterium urealyticum isolated from patient with diabetic foot infection after 48 hrs by broth microdilution method; method in brief: as §3
[15] = tested on: Staphylococcus aureus; assay: Antibacterial activity against methicillin-sensitive Staphylococcus aureus isolated from patient with diabetic foot infection assessed as percent resistant isolates after 18 to 24 hrs by broth microdilution method
Method in brief: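 Isolates grown on Trypticase soy blood agar, then tested by broth microdilution in unsupplemented cation-adjusted Mueller-Hinton broth. In-house trays held serial twofold drug dilutions and were stored at −70°C. Overnight colonies were suspended to a final inoculum near 5 × 10^5 CFU/ml, and trays read after 18–24 h at 37°C. QC strains: S. aureus ATCC 29213, E. coli ATCC 25922.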

[16] = tested on: Corynebacterium; assay: Antibacterial activity against multi drug-resistant Corynebacterium assessed as percent of susceptible isolates at =< 4 ug/ml by NCCLS M7-A6 method
[17] = tested on: Escherichia coli; assay: Antibacterial activity against Escherichia coli ATCC 25922 after 44 to 48 hrs by agar dilution method
[18] = tested on: Clostridioides difficile; assay: Antibacterial activity against Clostridium difficile ATCC 700057 after 44 to 48 hrs by agar dilution method
Method in brief: (§4)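 CLSI M11-A7 agar dilution: serial twofold drug dilutions made on the test day and added to molten agar. Spots of 10^5 CFU were applied by replicator, with drug-free control plates inoculated before and after each set. Incubation was 44 to 48 h at 37°C in an anaerobic chamber. MIC was the lowest concentration giving no growth or a marked change in growth versus controls.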

[19] = tested on: Staphylococcus aureus; assay: Antibacterial activity against Staphylococcus aureus ATCC 29213 after 44 to 48 hrs by agar dilution method
[20] = tested on: Enterococcus faecalis; assay: Antibacterial activity against Enterococcus faecalis after 44 to 48 hrs by agar dilution method
[21] = tested on: Bacteroides fragilis; assay: Antibacterial activity against Bacteroides fragilis ATCC 25285 after 44 to 48 hrs by agar dilution method; method in brief: as §4

Compound | Activity [1] | MIC50 [2] | MIC90 [2] | Activity [3] | Activity [4] | Activity [5] | MIC50 [7] | MIC90 [7] | Activity [8] | MIC50 [9] | MIC90 [9] | Activity [10] | MIC50 [11] | MIC90 [11] | MIC50 [12] | MIC90 [12] | Activity [13] | MIC50 [14] | MIC90 [14] | Activity [15] | other results
C[C@@H](O)[C@H]1C(=O)N2C(C(=O)O)=C(SCCNC=N)C[C@H]12 [IMIPENEM ANHYDROUS] | 0% | 0.5 µg/mL (≈ 1.67 µM) | 4 µg/mL (≈ 13.4 µM) | 0% | 0% | 0% | ≤ 0.015 µg/mL | ≤ 0.015 µg/mL | 0% | 0.03 µg/mL (≈ 0.1 µM) | 0.125 µg/mL (≈ 0.418 µM) | 0% | 0.03 µg/mL (≈ 0.1 µM) | 0.125 µg/mL (≈ 0.418 µM) | 2 µg/mL (≈ 6.68 µM) | 8 µg/mL (≈ 26.7 µM) | 0% | 0.25 µg/mL (≈ 0.835 µM) | 32 µg/mL (≈ 107 µM) | 0% | Activity [6]: 30%
C[C@@H](O)[C@H]1C(=O)N2C(C(=O)O)=C(S[C@@H]3CN[C@H](CNS(N)(=O)=O)C3)[C@H](C)[C@H]12 [DORIPENEM] | 0% | 0.125 µg/mL (≈ 0.297 µM) | 0.25 µg/mL (≈ 0.595 µM) | 0% | 0% | 0% | ≤ 0.015 µg/mL | 0.03 µg/mL (≈ 0.0713 µM) | 0% | 0.125 µg/mL (≈ 0.297 µM) | 0.25 µg/mL (≈ 0.595 µM) | 0% | 0.125 µg/mL (≈ 0.297 µM) | 0.25 µg/mL (≈ 0.595 µM) | 0.25 µg/mL (≈ 0.595 µM) | 2 µg/mL (≈ 4.76 µM) | 0% | 1 µg/mL (≈ 2.38 µM) | 8 µg/mL (≈ 19 µM) | 0% | Activity [16]: 40%; MIC [17]: ≤ 0.015 µg/mL; MIC [18]: 2 µg/mL (≈ 4.76 µM); MIC [19]: 0.03 µg/mL (≈ 0.0713 µM); MIC [20]: 2 µg/mL (≈ 4.76 µM); MIC [21]: 0.125 µg/mL (≈ 0.297 µM)
CCC[C@@H]1C[C@@H](C(=O)N[C@@H]([C@H]2O[C@H](SC)[C@H](O)[C@@H](O)[C@H]2O)[C@H](C)Cl)N(C)C1 [CLINDAMYCIN] | 13% |  |  |  |  | 33% | 0.125 µg/mL (≈ 0.294 µM) | > 64 µg/mL |  | 2 µg/mL (≈ 4.71 µM) | > 64 µg/mL |  | 2 µg/mL (≈ 4.71 µM) | > 64 µg/mL |  |  | 13% | > 64 µg/mL | > 64 µg/mL | 0% | Activity [6]: 100%
C[C@@H](O)[C@H]1C(=O)N2C(C(=O)O)=C(S[C@@H]3CN[C@H](C(=O)Nc4cccc(C(=O)O)c4)C3)[C@H](C)[C@H]12 [ERTAPENEM] | 0% | ≤ 0.015 µg/mL | 0.25 µg/mL (≈ 0.526 µM) | 0% | 0% | 0% | 0.06 µg/mL (≈ 0.126 µM) | 0.06 µg/mL (≈ 0.126 µM) | 0% | 0.5 µg/mL (≈ 1.05 µM) | 1 µg/mL (≈ 2.1 µM) | 0% | 0.5 µg/mL (≈ 1.05 µM) | 1 µg/mL (≈ 2.1 µM) | 8 µg/mL (≈ 16.8 µM) | 32 µg/mL (≈ 67.3 µM) | 0% | 1 µg/mL (≈ 2.1 µM) | 32 µg/mL (≈ 67.3 µM) | 0% | 
C[C@@H](O)[C@H]1C(=O)N2C(C(=O)O)=C(S[C@@H]3CN[C@H](C(=O)N(C)C)C3)[C@H](C)[C@H]12 [MEROPENEM] | 0% | 0.06 µg/mL (≈ 0.156 µM) | 0.125 µg/mL (≈ 0.326 µM) | 0% | 0% | 0% | 0.06 µg/mL (≈ 0.156 µM) | 0.06 µg/mL (≈ 0.156 µM) | 0% | 0.125 µg/mL (≈ 0.326 µM) | 0.25 µg/mL (≈ 0.652 µM) | 0% | 0.125 µg/mL (≈ 0.326 µM) | 0.25 µg/mL (≈ 0.652 µM) | 0.5 µg/mL (≈ 1.3 µM) | 4 µg/mL (≈ 10.4 µM) | 0% | 1 µg/mL (≈ 2.61 µM) | 16 µg/mL (≈ 41.7 µM) | 0% | Activity [6]: 20%

Source: ChEMBL document CHEMBL1153560, “In vitro activities of doripenem and six comparator drugs against 423 aerobic and anaerobic bacterial isolates from infected diabetic foot wounds” (2008)
